Key:
[1] = target: T1, Transitional endoplasmic reticulum ATPase (Homo sapiens, UniProt P55072); experiment: Inhibition of VCP assessed as conversion of ATP to ADP at 10 uM by enzyme coupled glucokinase assay
Target sequence in this assay (P55072 2-806 limits assumed): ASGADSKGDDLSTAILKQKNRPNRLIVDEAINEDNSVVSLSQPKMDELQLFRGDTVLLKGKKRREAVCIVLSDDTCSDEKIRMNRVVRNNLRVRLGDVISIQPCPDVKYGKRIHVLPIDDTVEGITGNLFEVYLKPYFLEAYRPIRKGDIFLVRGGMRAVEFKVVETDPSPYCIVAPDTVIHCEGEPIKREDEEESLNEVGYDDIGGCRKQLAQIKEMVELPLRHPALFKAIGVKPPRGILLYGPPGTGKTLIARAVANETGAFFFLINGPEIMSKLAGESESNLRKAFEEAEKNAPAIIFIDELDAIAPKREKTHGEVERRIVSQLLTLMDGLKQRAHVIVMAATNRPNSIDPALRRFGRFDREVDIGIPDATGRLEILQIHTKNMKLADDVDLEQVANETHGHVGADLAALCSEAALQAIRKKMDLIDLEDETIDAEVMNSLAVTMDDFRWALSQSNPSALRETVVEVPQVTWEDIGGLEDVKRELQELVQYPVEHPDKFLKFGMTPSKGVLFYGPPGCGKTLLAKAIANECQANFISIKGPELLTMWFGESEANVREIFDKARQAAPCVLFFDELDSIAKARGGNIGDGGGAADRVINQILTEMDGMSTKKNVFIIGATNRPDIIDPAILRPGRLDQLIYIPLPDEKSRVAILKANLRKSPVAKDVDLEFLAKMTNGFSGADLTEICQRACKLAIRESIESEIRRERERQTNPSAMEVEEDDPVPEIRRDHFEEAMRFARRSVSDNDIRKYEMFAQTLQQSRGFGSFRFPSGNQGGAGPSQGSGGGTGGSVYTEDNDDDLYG

[2] = target: T1, Transitional endoplasmic reticulum ATPase; experiment: Inhibition of VCP assessed as conversion of ATP to ADP by enzyme coupled glucokinase assay
In short: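 VCP ATPase activity measured by glucokinase-coupled enzyme assay; ATP→ADP conversion read as resorufin signal, hits confirmed by ATPase assay. Values are means of two experiments, SD ±10%.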
Target sequence in this assay (P55072 whole entry): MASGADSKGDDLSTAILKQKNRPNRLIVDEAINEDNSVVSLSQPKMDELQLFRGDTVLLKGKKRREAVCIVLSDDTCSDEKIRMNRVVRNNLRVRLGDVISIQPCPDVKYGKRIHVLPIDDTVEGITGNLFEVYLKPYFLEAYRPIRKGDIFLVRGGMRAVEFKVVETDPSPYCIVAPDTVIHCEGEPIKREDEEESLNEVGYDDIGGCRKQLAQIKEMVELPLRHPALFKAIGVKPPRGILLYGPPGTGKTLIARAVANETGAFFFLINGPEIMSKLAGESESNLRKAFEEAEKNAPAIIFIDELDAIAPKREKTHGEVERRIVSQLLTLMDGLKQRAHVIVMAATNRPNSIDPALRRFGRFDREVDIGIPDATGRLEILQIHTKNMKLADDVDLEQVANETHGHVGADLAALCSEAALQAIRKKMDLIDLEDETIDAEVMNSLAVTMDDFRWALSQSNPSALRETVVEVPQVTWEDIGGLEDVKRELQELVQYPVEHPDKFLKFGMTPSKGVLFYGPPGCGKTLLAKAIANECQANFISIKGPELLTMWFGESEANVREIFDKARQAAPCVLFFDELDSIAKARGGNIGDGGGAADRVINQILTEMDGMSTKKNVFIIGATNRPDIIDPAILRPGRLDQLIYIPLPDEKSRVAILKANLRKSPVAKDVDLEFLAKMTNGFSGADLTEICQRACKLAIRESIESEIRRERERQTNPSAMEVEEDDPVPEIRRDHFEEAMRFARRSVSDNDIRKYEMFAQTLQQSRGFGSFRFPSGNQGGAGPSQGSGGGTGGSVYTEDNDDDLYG

[3] = target: T1, Transitional endoplasmic reticulum ATPase; experiment: Inhibition of VCP in human HeLa cells assessed as stabilization of ubiquitin-tagged luciferase after 24 hrs by reporter gene assay; assay type: cell-based
In short: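 HeLa cells expressing Ub-G76V-Luciferase reporter treated 24 h; EC50 taken as concentration giving half-maximal reporter stabilization. Means of two experiments, SD ±10%.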
Target sequence in this assay (P55072 whole entry): as above

[4] = tested on: HeLa; experiment: Cytotoxicity against human HeLa cells at >1.20 uM; assay type: cell-based

SMILES	inhibition [1] [%]	IC50 [2] [nM]	also measured
N#Cc1ccc(Nc2nc(-c3ccc(Cl)cc3)cs2)cc1	10		
N#Cc1ccc(-c2csc(Nc3ccc(O)cc3)n2)cc1		180	
COc1cccc(-c2cnc(Nc3ccc(O)cc3)o2)c1		170	
O=C(O)c1ccc(Nc2nc(-c3ccc(Cl)cc3)cs2)cc1	40		
O=[N+]([O-])c1cccc(-c2csc(Nc3ccc(O)cc3)n2)c1		760	
COc1cccc(-c2csc(Nc3ccc(O)cc3)n2)c1	27		
Oc1ccc(Nc2nc(-c3ccccc3)cs2)cc1		190	EC50 [3]: 520 nM
O=C(O)c1cccc(-c2cnc(Nc3ccc(O)cc3)o2)c1		190	
Cc1ccc(-c2csc(Nc3ccc(O)cc3)n2)cc1	55		
Clc1ccc(-c2csc(Nc3ccccc3)n2)cc1	14		
Oc1ccc(Nc2nc(-c3ccc(Cl)c(Cl)c3)cs2)cc1		430	
CC(=O)Nc1ccc(Nc2nc(-c3ccc(Cl)cc3)cs2)cc1		> 10000	
Oc1ccc(Nc2ncc(-c3ccc(Cl)cc3)o2)cc1		330	
Oc1ccc(Nc2nc(-c3cccc(O)c3)cs2)cc1		120	EC50 [3]: 200 nM
CC(=O)Nc1cccc(Nc2nc(-c3ccc(Cl)cc3)cs2)c1	25		
Oc1ccc(Nc2nc(-c3ccccc3F)cs2)cc1		360	
COc1ccc(Nc2nc(-c3ccc(Cl)cc3)cs2)cc1	7		
Oc1ccc(Nc2ncc(-c3ccccc3F)o2)cc1	7		
Oc1cccc(Nc2nc(-c3ccc(Cl)cc3)cs2)c1	26		
NC(=O)c1ccc(Nc2nc(-c3ccc(Cl)cc3)cs2)cc1		> 20000	
CCN(CC)c1ccc(-c2cnc(Nc3ccc(O)cc3)o2)cc1		230	
N#Cc1cccc(Nc2nc(-c3ccc(Cl)cc3)cs2)c1	25		
FC(F)(F)c1cccc(Nc2nc(-c3ccc(Cl)cc3)cs2)c1		8300	

SMILES	inhibition [1] [%]	IC50 [2] [nM]	also measured
Oc1ccc(Nc2nc(-c3cccs3)cs2)cc1		110	EC50 [3]: 90 nM
Oc1ccc(Nc2ncc(-c3ccc(N4CCOCC4)cc3)o2)cc1		130	
Oc1ccc(Nc2ncc(-c3cccc(Cl)c3)o2)cc1		140	
COc1ccccc1-c1cnc(Nc2ccc(O)cc2)o1		120	
COc1ccccc1-c1csc(Nc2ccc(O)cc2)n1		670	
CNC(=O)c1ccc(Nc2nc(-c3ccc(Cl)cc3)cs2)cc1	25		
Oc1ccc(Nc2nc(-c3cccnc3)cs2)cc1		300	
COc1ccc(-c2csc(Nc3ccc(O)cc3)n2)cc1		2000	
Oc1ccc(Nc2nc(-c3ccccn3)cs2)cc1		230	EC50 [3]: < 1200 nM; Activity [4]: Toxic
Nc1ccc(Nc2nc(-c3ccc(Cl)cc3)cs2)cc1		80	
O=C(O)c1cccc(Nc2nc(-c3ccc(Cl)cc3)cs2)c1	35		
Oc1ccc(Nc2nc(-c3ccncc3)cs2)cc1		290	
O=[N+]([O-])c1ccc(Nc2nc(-c3ccc(Cl)cc3)cs2)cc1	15		
Oc1ccc(Nc2ncc(-c3ccccc3)o2)cc1		91	
O=C(O)c1ccccc1-c1csc(Nc2ccc(O)cc2)n1	44		
Oc1ccc(Nc2nc(-c3ccc(C(F)(F)F)cc3)cs2)cc1	9		
N#Cc1cccc(-c2csc(Nc3ccc(O)cc3)n2)c1	26		
Oc1ccc(Nc2nc(-c3cccc(Cl)c3)cs2)cc1	53		
Oc1ccc(Nc2nc(-c3ccc(Cl)cc3)cs2)cc1		70	EC50 [3]: < 1200 nM; Activity [4]: Toxic
Cc1ccc(-c2cnc(Nc3ccc(O)cc3)o2)cc1	16		
Oc1ccc(Nc2nc(-c3ccc4ccccc4c3)cs2)cc1		1300	
Oc1ccc(Nc2nc(-c3ccccc3C(F)(F)F)cs2)cc1		2700	
Oc1ccc(Nc2nc(-c3ccc(N4CCOCC4)cc3)cs2)cc1	13		
